# ChEMBL document CHEMBL4261538, “Synthesis and molecular docking studies of xanthone attached amino acids as potential antimicrobial and anti-inflammatory agents” (Medchemcomm, 2017)
# How the values were obtained:
# Staphylococcus aureus [1] = assay: Antibacterial activity against Staphylococcus aureus at 25 ug/ml incubated for 24 hrs by agar well diffusion method; format: functional; settings: read-out: DIZ
# In short: (§1)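 Bacteria grown in nutrient broth at 37 °C for 24 h, then subcultured at room temperature. Compounds dissolved in DMSO at 5 mg mL⁻¹ and 5–20 µL added to 6 mm wells, giving 25, 50, 75, 100 µg per well. Gentamicin was the positive control and DMSO the negative control. Plates held at 37 °C for 24 h, then inhibition zone diameter (mm) measured. Values are means of three determinations.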
# Staphylococcus aureus [2] = assay: Antibacterial activity against Staphylococcus aureus at 50 ug/ml incubated for 24 hrs by agar well diffusion method; format: functional; settings: read-out: DIZ; in short: as §1
# Staphylococcus aureus [3] = assay: Antibacterial activity against Staphylococcus aureus at 75 ug/ml incubated for 24 hrs by agar well diffusion method; format: functional; settings: read-out: DIZ; in short: as §1
# Staphylococcus aureus [4] = assay: Antibacterial activity against Staphylococcus aureus at 100 ug/ml incubated for 24 hrs by agar well diffusion method; format: functional; settings: read-out: DIZ; in short: as §1
# Bacillus subtilis [5] = assay: Antibacterial activity against Bacillus subtilis at 25 ug/ml incubated for 24 hrs by agar well diffusion method; format: functional; settings: read-out: DIZ; in short: as §1
# Bacillus subtilis [6] = assay: Antibacterial activity against Bacillus subtilis at 50 ug/ml incubated for 24 hrs by agar well diffusion method; format: functional; settings: read-out: DIZ; in short: as §1
# Bacillus subtilis [7] = assay: Antibacterial activity against Bacillus subtilis at 75 ug/ml incubated for 24 hrs by agar well diffusion method; format: functional; settings: read-out: DIZ; in short: as §1
# Bacillus subtilis [8] = assay: Antibacterial activity against Bacillus subtilis at 100 ug/ml incubated for 24 hrs by agar well diffusion method; format: functional; settings: read-out: DIZ; in short: as §1
# Escherichia coli [9] = assay: Antibacterial activity against Escherichia coli at 25 ug/ml incubated for 24 hrs by agar well diffusion method; format: functional; settings: read-out: DIZ; in short: as §1
# Escherichia coli [10] = assay: Antibacterial activity against Escherichia coli at 50 ug/ml incubated for 24 hrs by agar well diffusion method; format: functional; settings: read-out: DIZ; in short: as §1
# Escherichia coli [11] = assay: Antibacterial activity against Escherichia coli at 75 ug/ml incubated for 24 hrs by agar well diffusion method; format: functional; settings: read-out: DIZ; in short: as §1
# Escherichia coli [12] = assay: Antibacterial activity against Escherichia coli at 100 ug/ml incubated for 24 hrs by agar well diffusion method; format: functional; settings: read-out: DIZ; in short: as §1
# Klebsiella pneumoniae [13] = assay: Antibacterial activity against Klebsiella pneumoniae at 25 ug/ml incubated for 24 hrs by agar well diffusion method; format: functional; settings: read-out: DIZ; in short: as §1
# Klebsiella pneumoniae [14] = assay: Antibacterial activity against Klebsiella pneumoniae at 50 ug/ml incubated for 24 hrs by agar well diffusion method; format: functional; settings: read-out: DIZ; in short: as §1
# Klebsiella pneumoniae [15] = assay: Antibacterial activity against Klebsiella pneumoniae at 75 ug/ml incubated for 24 hrs by agar well diffusion method; format: functional; settings: read-out: DIZ; in short: as §1
# Klebsiella pneumoniae [16] = assay: Antibacterial activity against Klebsiella pneumoniae at 100 ug/ml incubated for 24 hrs by agar well diffusion method; format: functional; settings: read-out: DIZ; in short: as §1
# Aspergillus niger [17] = assay: Antifungal activity against Aspergillus niger at 25 ug/ml incubated for 48 hrs by agar well diffusion method; format: functional; settings: read-out: DIZ
# In short: (§2)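 Compounds dissolved in DMSO at 5 mg mL⁻¹ and 5–20 µL added to 6 mm wells, giving 25, 50, 75, 100 µg per well. Bavistin was the positive control and DMSO the negative control. Plates incubated at 28 °C for 48 h, then inhibition zone diameter (mm) measured. Values are means of three determinations.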
# Aspergillus niger [18] = assay: Antifungal activity against Aspergillus niger at 50 ug/ml incubated for 48 hrs by agar well diffusion method; format: functional; settings: read-out: DIZ; in short: as §2
# Aspergillus niger [19] = assay: Antifungal activity against Aspergillus niger at 75 ug/ml incubated for 48 hrs by agar well diffusion method; format: functional; settings: read-out: DIZ; in short: as §2
# Aspergillus niger [20] = assay: Antifungal activity against Aspergillus niger at 100 ug/ml incubated for 48 hrs by agar well diffusion method; format: functional; settings: read-out: DIZ; in short: as §2
# Candida albicans [21] = assay: Antifungal activity against Candida albicans at 25 ug/ml incubated for 48 hrs by agar well diffusion method; format: functional; settings: read-out: DIZ; in short: as §2
# Candida albicans [22] = assay: Antifungal activity against Candida albicans at 50 ug/ml incubated for 48 hrs by agar well diffusion method; format: functional; settings: read-out: DIZ; in short: as §2
# Candida albicans [23] = assay: Antifungal activity against Candida albicans at 75 ug/ml incubated for 48 hrs by agar well diffusion method; format: functional; settings: read-out: DIZ; in short: as §2
# Candida albicans [24] = assay: Antifungal activity against Candida albicans at 100 ug/ml incubated for 48 hrs by agar well diffusion method; format: functional; settings: read-out: DIZ; in short: as §2
# Fusarium oxysporum [25] = assay: Antifungal activity against Fusarium oxysporum at 25 ug/ml incubated for 48 hrs by agar well diffusion method; format: functional; settings: read-out: DIZ; in short: as §2
# Fusarium oxysporum [26] = assay: Antifungal activity against Fusarium oxysporum at 50 ug/ml incubated for 48 hrs by agar well diffusion method; format: functional; settings: read-out: DIZ; in short: as §2
# Fusarium oxysporum [27] = assay: Antifungal activity against Fusarium oxysporum at 75 ug/ml incubated for 48 hrs by agar well diffusion method; format: functional; settings: read-out: DIZ; in short: as §2
# Fusarium oxysporum [28] = assay: Antifungal activity against Fusarium oxysporum at 100 ug/ml incubated for 48 hrs by agar well diffusion method; format: functional; settings: read-out: DIZ; in short: as §2
# Erythrocyte = assay: Anti-inflammatory activity in human RBC assessed as inhibition of hypotonic solution-induced hemolysis after 10 mins by spectrophotometric method; format: functional, cell-based
# In short: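 Human blood (heparinized) washed with 0.9% saline, packed cells made into a 40% v/v stock in isotonic phosphate buffer (154 mM NaCl, 10 mM sodium phosphate, pH 7.4). Stock RBC mixed with hypotonic buffer (50 mM NaCl, 10 mM phosphate, pH 7.4) plus sample at 20–100 µg mL⁻¹.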
# Aspergillus niger [29] = assay: Antifungal activity against Aspergillus niger incubated for 48 to 72 hrs by microdilution method; format: functional
# In short: (§3)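 Sabouraud agar plates inoculated with fungal suspension at 10⁵ CFU mL⁻¹ plus serially diluted compounds and bavistin reference, both in DMSO. Incubated at 25 °C for 48–72 h. MIC is the lowest concentration completely inhibiting growth. Values are means of three determinations.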
# Candida albicans [30] = assay: Antifungal activity against Candida albicans incubated for 48 to 72 hrs by microdilution method; format: functional; in short: as §3
# Fusarium oxysporum [31] = assay: Antifungal activity against Fusarium oxysporum incubated for 48 to 72 hrs by microdilution method; format: functional; in short: as §3
SMILES,zone of inhibition at 25 µg/mL (Staphylococcus aureus [1]),zone of inhibition at 50 µg/mL (Staphylococcus aureus [2]),zone of inhibition at 75 µg/mL (Staphylococcus aureus [3]),zone of inhibition at 100 µg/mL (Staphylococcus aureus [4]),zone of inhibition at 25 µg/mL (Bacillus subtilis [5]),zone of inhibition at 50 µg/mL (Bacillus subtilis [6]),zone of inhibition at 75 µg/mL (Bacillus subtilis [7]),zone of inhibition at 100 µg/mL (Bacillus subtilis [8]),zone of inhibition at 25 µg/mL (Aspergillus niger [17]),zone of inhibition at 50 µg/mL (Aspergillus niger [18]),zone of inhibition at 75 µg/mL (Aspergillus niger [19]),zone of inhibition at 100 µg/mL (Aspergillus niger [20]),zone of inhibition at 25 µg/mL (Candida albicans [21]),zone of inhibition at 50 µg/mL (Candida albicans [22]),zone of inhibition at 75 µg/mL (Candida albicans [23]),zone of inhibition at 100 µg/mL (Candida albicans [24]),zone of inhibition at 25 µg/mL (Fusarium oxysporum [25]),zone of inhibition at 50 µg/mL (Fusarium oxysporum [26]),zone of inhibition at 75 µg/mL (Fusarium oxysporum [27]),zone of inhibition at 100 µg/mL (Fusarium oxysporum [28]),other results
CC(C)[C@H](NC(=O)OC(C)(C)C)C(=O)Oc1ccc2c(=O)c3ccccc3oc2c1,10 mm,13 mm,17 mm,22 mm,7 mm,13 mm,19 mm,22 mm,7 mm,13 mm,16 mm,20 mm,10 mm,13 mm,15 mm,21 mm,9 mm,14 mm,20 mm,23 mm,zone of inhibition at 25 µg/mL (Escherichia coli [9]): 8 mm; zone of inhibition at 50 µg/mL (Escherichia coli [10]): 13 mm; zone of inhibition at 75 µg/mL (Escherichia coli [11]): 18 mm; zone of inhibition at 100 µg/mL (Escherichia coli [12]): 20 mm; zone of inhibition at 25 µg/mL (Klebsiella pneumoniae [13]): 5 mm; zone of inhibition at 50 µg/mL (Klebsiella pneumoniae [14]): 11 mm; zone of inhibition at 75 µg/mL (Klebsiella pneumoniae [15]): 19 mm; zone of inhibition at 100 µg/mL (Klebsiella pneumoniae [16]): 24 mm; IC50 (Erythrocyte): 76 µg/mL
Cl.NCC(=O)Oc1ccc2c(=O)c3ccccc3oc2c1,10 mm,15 mm,19 mm,23 mm,10 mm,15 mm,21 mm,26 mm,7 mm,10 mm,14 mm,17 mm,9 mm,11 mm,16 mm,20 mm,7 mm,10 mm,14 mm,17 mm,zone of inhibition at 25 µg/mL (Escherichia coli [9]): 12 mm; zone of inhibition at 50 µg/mL (Escherichia coli [10]): 17 mm; zone of inhibition at 75 µg/mL (Escherichia coli [11]): 21 mm; zone of inhibition at 100 µg/mL (Escherichia coli [12]): 24 mm; zone of inhibition at 25 µg/mL (Klebsiella pneumoniae [13]): 17 mm; zone of inhibition at 50 µg/mL (Klebsiella pneumoniae [14]): 22 mm; zone of inhibition at 75 µg/mL (Klebsiella pneumoniae [15]): 27 mm; zone of inhibition at 100 µg/mL (Klebsiella pneumoniae [16]): 30 mm; IC50 (Erythrocyte): 70 µg/mL
COC(=O)Nc1nc2ccccc2[nH]1 [CARBENDAZIM],–,–,–,–,–,–,–,–,20 mm,27 mm,33 mm,36 mm,19 mm,24 mm,29 mm,32 mm,22 mm,27 mm,33 mm,36 mm,MIC (Aspergillus niger [29]): 27 µg/mL; MIC (Candida albicans [30]): 28 µg/mL; MIC (Fusarium oxysporum [31]): 27 µg/mL
CC(C)(C)OC(=O)NCC(=O)Oc1ccc2c(=O)c3ccccc3oc2c1,7 mm,12 mm,16 mm,22 mm,6 mm,12 mm,16 mm,20 mm,5 mm,9 mm,12 mm,15 mm,7 mm,10 mm,14 mm,16 mm,4 mm,9 mm,13 mm,15 mm,zone of inhibition at 25 µg/mL (Escherichia coli [9]): 7 mm; zone of inhibition at 50 µg/mL (Escherichia coli [10]): 3 mm; zone of inhibition at 75 µg/mL (Escherichia coli [11]): 16 mm; zone of inhibition at 100 µg/mL (Escherichia coli [12]): 21 mm; zone of inhibition at 25 µg/mL (Klebsiella pneumoniae [13]): 16 mm; zone of inhibition at 50 µg/mL (Klebsiella pneumoniae [14]): 12 mm; zone of inhibition at 75 µg/mL (Klebsiella pneumoniae [15]): 17 mm; zone of inhibition at 100 µg/mL (Klebsiella pneumoniae [16]): 23 mm; IC50 (Erythrocyte): 66 µg/mL
